The results in this text go back to ChEMBL document CHEMBL1122153, “Novel dimeric derivatives of leucomycins and tylosin, sixteen-membered macrolides” (1982).

Values after ≈ are worked out from the molar mass of the structure shown.

Holding throughout (format): functional
One experiment relates to Klebsiella pneumoniae. Description: Minimum inhibitory concentration (MIC) required to inhibit the growth of Klebsiella pneumoniae PCI 602 using nutrient agar as growth medium.
The test system of another experiment is Staphylococcus aureus. Kind of experiment: Minimum inhibitory concentration (MIC) required to inhibit the growth of Staphylococcus aureus FDA 209P by using nutrient agar as growth medium.
The next experiment deals with Micrococcus luteus. Description: Minimum inhibitory concentration (MIC) required to inhibit the growth of Sarcina lutea PCI 1001 by using nutrient agar as growth medium.
Experiment [1] has as its system Escherichia coli. Description: Minimum inhibitory concentration (MIC) required to inhibit the growth of Escherichia coli NIHJ using nutrient agar as growth medium.
In experiment [2] the test system is Escherichia coli. Description: Inhibition of 10,11,12,13-[3H]tetrahydroleucomycin A3 binding to Escherichia coli Ribosome. The settings on record: read-out: ID50. An outline of the steps:
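Competition binding of [3H]tetrahydroleucomycin A3 to E. coli ribosomes. ID50 is the concentration of test agent giving 50% inhibition of radioligand binding.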

Another experiment has as its system Bacillus subtilis. Kind of experiment: Minimum inhibitory concentration (MIC) required to inhibit the growth of Bacillus subtilis PCI 219 by using nutrient agar as growth medium.

Take `CC[C@H]1OC(=O)C[C@@H](O)[C@H](C)[C@@H](O[C@@H]2O[C@H](C)[C@@H](O[C@H]3C[C@@](C)(O)[C@@H](O)[C@H](C)O3)[C@H](N(C)C)[C@H]2O)[C@@H](CC=O)C[C@@H](C)C(=O)/C=C/C(C)=C/[C@@H]1CO[C@@H]1O[C@H](C)[C@@H](O)[C@@H](OC)[C@H]1OC` [TYLOSIN]: the minimal inhibitory concentration (MIC) (commonly the least concentration at which growth counts as inhibited) in the experiment on Klebsiella pneumoniae was 100 mg/L (≈ 109 µM); against Staphylococcus aureus it was 0.78 mg/L (≈ 0.851 µM); in the experiment with Micrococcus luteus, under 0.1 mg/L; in the experiment with Escherichia coli [1], 50 mg/L (≈ 54.6 µM); with Bacillus subtilis, 0.78 mg/L (≈ 0.851 µM). In the experiment with Escherichia coli [2], the IC50 turned out to be 0.0004 mg/L (≈ 0.000437 µM).
As for `CCCC(=O)OC1C(C)OC(OC2C(C)OC(O[C@H]3[C@@H](CC=O)C[C@@H](C)[C@@H](O)/C=C/C=C/C[C@@H](C)OC(=O)C[C@@H](O)[C@@H]3OC)C(O)C2N(C)C)CC1(C)O` (some centres undefined), the MIC against Klebsiella pneumoniae was 25 mg/L (≈ 32.4 µM); with Staphylococcus aureus it was under 0.1 mg/L; in the experiment with Micrococcus luteus, under 0.1 mg/L; against Escherichia coli [1], 25 mg/L (≈ 32.4 µM); against Bacillus subtilis, 0.2 mg/L (≈ 0.259 µM). Moreover, the IC50 in the experiment on Escherichia coli [2] turned out to be 0.0012 mg/L (≈ 0.00155 µM).
For `CCCC(=O)OC1C(C)OC(OC2C(C)OC(O[C@@H]3[C@H](CCNCC[C@H]4C[C@@H](C)[C@@H](O)/C=C/C=C/C[C@@H](C)OC(=O)C[C@@H](O)[C@H](OC)[C@H]4OC4OC(C)C(OC5CC(C)(O)C(OC(=O)CCC)C(C)O5)C(N(C)C)C4O)C[C@H](C)[C@H](O)/C=C/C=C/C[C@H](C)OC(=O)C[C@H](O)[C@H]3OC)C(O)C2N(C)C)CC1(C)O` (some centres undefined), the MIC was over 100 mg/L with Klebsiella pneumoniae; 50 mg/L (≈ 32.7 µM) against Staphylococcus aureus; 12.5 mg/L (≈ 8.18 µM) against Micrococcus luteus; over 100 mg/L against Escherichia coli [1]; 12.5 mg/L (≈ 8.18 µM) against Bacillus subtilis. Besides, in the experiment with Escherichia coli [2], the IC50 was 0.02 mg/L (≈ 0.0131 µM).
Take `CCCC(=O)OC1C(C)OC(OC2C(C)OC(O[C@H]3[C@@H](CCN)C[C@@H](C)[C@@H](O)/C=C/C=C/C[C@@H](C)OC(=O)C[C@@H](O)[C@@H]3OC)C(O)C2N(C)C)CC1(C)O` (some centres undefined): the MIC is over 100 mg/L with Klebsiella pneumoniae; over 100 mg/L against Staphylococcus aureus; 25 mg/L (≈ 32.3 µM) with Micrococcus luteus; over 100 mg/L against Escherichia coli [1]; over 100 mg/L against Bacillus subtilis.
As for `CO[C@@H]1[C@@H](OC2OC(C)C(OC3CC(C)(O)C(OC(=O)CC(C)C)C(C)O3)C(N(C)C)C2O)[C@@H](CC=O)C[C@@H](C)[C@@H](O)/C=C/C=C/C[C@@H](C)OC(=O)C[C@H]1OC(C)=O` (some centres undefined), the MIC in the experiment on Klebsiella pneumoniae was 50 mg/L (≈ 60.4 µM); in the experiment with Staphylococcus aureus, 0.4 mg/L (≈ 0.483 µM); against Micrococcus luteus it was under 0.1 mg/L; with Escherichia coli [1], 50 mg/L (≈ 60.4 µM); against Bacillus subtilis it was 0.4 mg/L (≈ 0.483 µM).
As to `CC[C@H]1C[C@@H](C)[C@@H](O)/C=C/C=C/C[C@@H](C)OC(=O)C[C@@H](OC(C)=O)[C@H](OC)[C@H]1OC1OC(C)C(OC2CC(C)(O)C(OC(=O)CC(C)C)C(C)O2)C(N(C)C)C1O` (some centres undefined), the minimal inhibitory concentration (MIC) with Klebsiella pneumoniae was over 100 mg/L; against Staphylococcus aureus it was 6.25 mg/L (≈ 7.68 µM); in the experiment with Micrococcus luteus, 1.56 mg/L (≈ 1.92 µM); in the experiment with Escherichia coli [1], over 100 mg/L; against Bacillus subtilis, 6.25 mg/L (≈ 7.68 µM).
As to `CO[C@@H]1[C@@H](OC2OC(C)C(OC3CC(C)(O)C(OC(=O)CC(C)C)C(C)O3)C(N(C)C)C2O)[C@@H](CCNCC[C@@H]2C[C@H](C)[C@H](O)/C=C/C=C/C[C@H](C)OC(=O)C[C@H](OC(C)=O)[C@@H](OC)[C@@H]2OC2OC(C)C(OC3CC(C)(O)C(OC(=O)CC(C)C)C(C)O3)C(N(C)C)C2O)C[C@@H](C)[C@@H](O)/C=C/C=C/C[C@@H](C)OC(=O)C[C@H]1OC(C)=O` (some centres undefined), the MIC against Klebsiella pneumoniae is over 100 mg/L; against Staphylococcus aureus, 100 mg/L (≈ 60.9 µM); in the experiment with Micrococcus luteus, 25 mg/L (≈ 15.2 µM); in the experiment on Escherichia coli [1], over 100 mg/L; in the experiment with Bacillus subtilis it was 6.25 mg/L (≈ 3.81 µM). The IC50 in the experiment with Escherichia coli [2] came out at 0.1 mg/L (≈ 0.0609 µM).
Take `CO[C@@H]1[C@@H](OC2OC(C)C(OC3CC(C)(O)C(OC(=O)CC(C)C)C(C)O3)C(N(C)C)C2O)[C@@H](CCN)C[C@@H](C)[C@@H](O)/C=C/C=C/C[C@@H](C)OC(=O)C[C@H]1OC(C)=O` (some centres undefined): the minimal inhibitory concentration (MIC) was over 100 mg/L with Klebsiella pneumoniae; over 100 mg/L against Staphylococcus aureus; over 100 mg/L in the experiment with Micrococcus luteus; over 100 mg/L against Escherichia coli [1]; 50 mg/L (≈ 60.3 µM) in the experiment with Bacillus subtilis.
Consider `CC[C@@H]1OC(=O)C[C@H](O)[C@@H](C)[C@H](OC2OC(C)C(O)C(N(C)C)C2O)[C@H](CCNCC[C@H]2C[C@@H](C)C(=O)/C=C/C(C)=C/C(COC3OC(C)C(O)C(OC)C3OC)[C@@H](CC)OC(=O)C[C@@H](O)[C@H](C)[C@H]2OC2OC(C)C(O)C(N(C)C)C2O)C[C@H](C)C(=O)/C=C/C(C)=C/C1COC1OC(C)C(O)C(OC)C1OC` (some centres undefined), for which the minimum inhibitory concentration (MIC) amounted to 100 mg/L (≈ 65.4 µM) in the experiment on Klebsiella pneumoniae; 3.12 mg/L (≈ 2.04 µM) against Staphylococcus aureus; 0.78 mg/L (≈ 0.51 µM) with Micrococcus luteus; 50 mg/L (≈ 32.7 µM) in the experiment on Escherichia coli [1]; 25 mg/L (≈ 16.4 µM) in the experiment on Bacillus subtilis.
Consider `CC[C@H]1OC(=O)C[C@@H](O)[C@H](C)[C@@H](OC2OC(C)C(OC3CC(C)(O)C(O)C(C)O3)C(N(C)C)C2O)[C@@H](CCN)C[C@@H](C)C(=O)/C=C/C(C)=C/C1COC1OC(C)C(O)C(OC)C1OC` (some centres undefined), for which the minimum inhibitory concentration (MIC) is over 100 mg/L with Klebsiella pneumoniae; 50 mg/L (≈ 54.5 µM) in the experiment on Staphylococcus aureus; 6.25 mg/L (≈ 6.81 µM) with Micrococcus luteus; over 100 mg/L in the experiment with Escherichia coli [1]; 25 mg/L (≈ 27.3 µM) in the experiment with Bacillus subtilis.
